Source: ChEMBL document CHEMBL4184148 (Bioorg Med Chem Lett, 2017)

Key:
[1] = test system: Tyrosine-protein kinase ABL1 (Homo sapiens), P00519 [T315I]; assay: Binding affinity to human phosphorylated ABL1 T315I mutant (S229 to K512 residues) expressed in HEK293 cells at 1 uM by Kinomescan method relative to control; type: cell-based
[2] = molecular target: RAC-beta serine/threonine-protein kinase (Homo sapiens) (UniProt P31751); assay: Binding affinity to wild-type human partial length AKT2 expressed in Escherichia coli BL21 at 1 uM by Kinomescan method relative to control
Outline: (§1)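 Kinome-wide competition binding panel run by an outside provider, with each compound tested at a single concentration. Activity is read against the kinase panel.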

[3] = molecular target: Calcium/calmodulin-dependent protein kinase type II subunit alpha (Homo sapiens) (UniProt Q9UQM7); assay: Binding affinity to wild-type human partial length CAMK2A (M1 to K328 residues) expressed in Escherichia coli BL21 at 1 uM by Kinomescan method relative to control
[4] = molecular target: Cyclin-dependent kinase 11A (Homo sapiens) (UniProt Q9UQ88); assay: Binding affinity to wild-type human partial length CDC2L2 (D391 to K730 residues) expressed in Escherichia coli BL21 at 1 uM by Kinomescan method relative to control
[5] = molecular target: Macrophage colony-stimulating factor 1 receptor (Homo sapiens) (UniProt P07333); assay: Binding affinity to wild-type human partial length CSF1R (I564 to S939 residues) expressed in Escherichia coli BL21 at 1 uM by Kinomescan method relative to control
[6] = molecular target: Casein kinase I isoform gamma-1 (Homo sapiens) (UniProt Q9HCP0); assay: Binding affinity to wild-type human partial length CSNK1G1 (T15 to S353 residues) expressed in Escherichia coli BL21 at 1 uM by Kinomescan method relative to control
[7] = molecular target: Epidermal growth factor receptor (Homo sapiens) (UniProt P00533); assay: Binding affinity to human partial length EGFR S752-I759del mutant expressed in Escherichia coli BL21 at 1 uM by Kinomescan method relative to control
[8] = molecular target: Ephrin type-A receptor 3 (Homo sapiens) (UniProt P29320); assay: Binding affinity to wild-type human partial length EPHA3 (D604 to K889 residues) expressed in Escherichia coli BL21 at 1 uM by Kinomescan method relative to control
[9] = molecular target: Ephrin type-B receptor 6 (Homo sapiens) (UniProt O15197); assay: Binding affinity to wild-type human partial length EPHB6 (Q634 to P948 residues) expressed in HEK293 cells at 1 uM by Kinomescan method relative to control; type: cell-based
[10] = molecular target: Mitogen-activated protein kinase 7 (Homo sapiens) (UniProt Q13164); assay: Binding affinity to wild-type human partial length ERK5 (M1 to A409 residues) expressed in Escherichia coli BL21 at 1 uM by Kinomescan method relative to control
[11] = test system: Receptor-type tyrosine-protein kinase FLT3 (Homo sapiens), P36888 [UNDEFINED MUTATION]; assay: Binding affinity to human partial length FLT3 ITD/D835V double mutant expressed in Escherichia coli BL21 at 1 uM by Kinomescan method relative to control
[12] = molecular target: Rhodopsin kinase GRK1 (Homo sapiens) (UniProt Q15835); assay: Binding affinity to wild-type human full length GRK1 (M1 to S563 residues) expressed in HEK293 cells at 1 uM by Kinomescan method relative to control; type: cell-based
Outline: (§2)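 Run as one kinome-wide competition binding panel with each compound at a single fixed concentration. Results were plotted as a kinome-wide selectivity map.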

[13] = test system: Mast/stem cell growth factor receptor Kit (Homo sapiens), P10721 [V559D,T670I]; assay: Binding affinity to human partial length KIT V559D/T670I double mutant (Y545 to D952 residues) expressed in Escherichia coli BL21 at 1 uM by Kinomescan method relative to control
[14] = test system: Mast/stem cell growth factor receptor Kit (Homo sapiens), P10721 [V559D]; assay: Binding affinity to human partial length KIT V559D mutant (Y545 to D952 residues) expressed in Escherichia coli BL21 at 1 uM by Kinomescan method relative to control
[15] = molecular target: Dual specificity mitogen-activated protein kinase kinase 3 (Homo sapiens) (UniProt P46734); assay: Binding affinity to wild-type human full length MEK3 (M1 to S318 residues) expressed in HEK293 cells at 1 uM by Kinomescan method relative to control; type: cell-based; outline: as §2
[16] = molecular target: MAP kinase-interacting serine/threonine-protein kinase 2 (Homo sapiens) (UniProt Q9HBH9); assay: Binding affinity to wild-type human partial length MKNK2 (G63 to S388 residues) expressed in HEK293 cells at 1 uM by Kinomescan method relative to control; type: cell-based
[17] = molecular target: Serine/threonine-protein kinase 24 (Homo sapiens) (UniProt Q9Y6E0); assay: Binding affinity to wild-type human partial length MST3 (A30 to S311 residues) expressed in Escherichia coli BL21 at 1 uM by Kinomescan method relative to control
[18] = molecular target: Serine/threonine-protein kinase Nek11 (Homo sapiens) (UniProt Q8NG66); assay: Binding affinity to wild-type human partial length NEK11 (M1 to E313 residues) expressed in HEK293 cells at 1 uM by Kinomescan method relative to control; type: cell-based
[19] = molecular target: Cyclin-dependent kinase 15 (Homo sapiens) (UniProt Q96Q40); assay: Binding affinity to wild-type human full length PFTAIRE2 (M1 to W384 residues) expressed in Escherichia coli BL21 at 1 uM by Kinomescan method relative to control; outline: as §1
[20] = test system: Phosphatidylinositol 4,5-bisphosphate 3-kinase catalytic subunit alpha isoform (Homo sapiens), P42336 [C420R]; assay: Binding affinity to human partial length PIK3CA C420R mutant (R108 to N1068 residues) expressed in HEK293 cells at 1 uM by Kinomescan method relative to control; type: cell-based
[21] = molecular target: Serine/threonine-protein kinase pim-3 (Homo sapiens) (UniProt Q86V86); assay: Binding affinity to wild-type human partial length PIM3 (G16 to A317 residues) expressed in Escherichia coli BL21 at 1 uM by Kinomescan method relative to control
[22] = molecular target: Phosphatidylinositol 5-phosphate 4-kinase type-2 beta (Homo sapiens) (UniProt P78356); assay: Binding affinity to wild-type human full length PIP5K2B (M1 to T416 residues) expressed in Escherichia coli BL21 at 1 uM by Kinomescan method relative to control; outline: as §1
[23] = molecular target: Serine/threonine-protein kinase TAO2 (Homo sapiens) (UniProt Q9UL54); assay: Binding affinity to wild-type human partial length TAOK2 (M1 to A320 residues) expressed in HEK293 cells at 1 uM by Kinomescan method relative to control; type: cell-based
[24] = molecular target: BDNF/NT-3 growth factors receptor (Homo sapiens) (UniProt Q16620); assay: Binding affinity to wild-type human partial length TRKB (Q547 to G838 residues) expressed in HEK293 cells at 1 uM by Kinomescan method relative to control; type: cell-based
[25] = molecular target: Serine/threonine-protein kinase ULK2 (Homo sapiens) (UniProt Q8IYT8); assay: Binding affinity to wild-type human partial length ULK2 (M1 to S301 residues) expressed in HEK293 cells at 1 uM by Kinomescan method relative to control; type: cell-based

Chain of Serine/threonine-protein kinase Nek11 (Homo sapiens) (Q8NG66 whole entry, the tested form may be a part): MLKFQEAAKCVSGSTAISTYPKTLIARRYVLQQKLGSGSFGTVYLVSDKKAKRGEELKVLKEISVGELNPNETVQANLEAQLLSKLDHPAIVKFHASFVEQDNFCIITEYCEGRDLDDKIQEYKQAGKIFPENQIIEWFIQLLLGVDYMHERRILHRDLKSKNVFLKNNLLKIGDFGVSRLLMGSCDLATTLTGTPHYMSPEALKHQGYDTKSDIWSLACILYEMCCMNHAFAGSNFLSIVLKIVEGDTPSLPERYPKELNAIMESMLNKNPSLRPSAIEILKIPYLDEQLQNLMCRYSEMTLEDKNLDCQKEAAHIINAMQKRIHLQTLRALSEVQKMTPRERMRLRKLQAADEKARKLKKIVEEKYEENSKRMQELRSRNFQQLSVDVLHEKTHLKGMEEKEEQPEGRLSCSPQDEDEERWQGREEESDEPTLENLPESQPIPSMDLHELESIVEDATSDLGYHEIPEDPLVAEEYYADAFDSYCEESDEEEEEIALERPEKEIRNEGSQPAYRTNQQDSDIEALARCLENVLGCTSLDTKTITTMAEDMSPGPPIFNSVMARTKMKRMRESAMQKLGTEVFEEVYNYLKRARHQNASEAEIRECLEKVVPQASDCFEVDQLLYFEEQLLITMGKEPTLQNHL
Chain of RAC-beta serine/threonine-protein kinase (Homo sapiens) (P31751 whole entry): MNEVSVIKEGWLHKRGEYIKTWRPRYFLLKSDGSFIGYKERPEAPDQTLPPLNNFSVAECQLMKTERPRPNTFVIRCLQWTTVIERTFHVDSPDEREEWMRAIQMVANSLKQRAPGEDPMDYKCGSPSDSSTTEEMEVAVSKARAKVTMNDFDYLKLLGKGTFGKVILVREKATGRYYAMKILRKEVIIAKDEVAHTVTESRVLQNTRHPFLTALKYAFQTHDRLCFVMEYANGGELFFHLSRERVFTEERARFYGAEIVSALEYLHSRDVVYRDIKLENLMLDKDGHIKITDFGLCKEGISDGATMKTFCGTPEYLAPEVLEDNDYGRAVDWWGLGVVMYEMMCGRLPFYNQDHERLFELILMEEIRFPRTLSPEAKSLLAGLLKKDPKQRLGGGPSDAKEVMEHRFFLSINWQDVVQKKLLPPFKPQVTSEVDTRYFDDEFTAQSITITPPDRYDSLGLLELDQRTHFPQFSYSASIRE
Chain of Calcium/calmodulin-dependent protein kinase type II subunit alpha (Homo sapiens) (Q9UQM7 whole entry, the tested form may be a part): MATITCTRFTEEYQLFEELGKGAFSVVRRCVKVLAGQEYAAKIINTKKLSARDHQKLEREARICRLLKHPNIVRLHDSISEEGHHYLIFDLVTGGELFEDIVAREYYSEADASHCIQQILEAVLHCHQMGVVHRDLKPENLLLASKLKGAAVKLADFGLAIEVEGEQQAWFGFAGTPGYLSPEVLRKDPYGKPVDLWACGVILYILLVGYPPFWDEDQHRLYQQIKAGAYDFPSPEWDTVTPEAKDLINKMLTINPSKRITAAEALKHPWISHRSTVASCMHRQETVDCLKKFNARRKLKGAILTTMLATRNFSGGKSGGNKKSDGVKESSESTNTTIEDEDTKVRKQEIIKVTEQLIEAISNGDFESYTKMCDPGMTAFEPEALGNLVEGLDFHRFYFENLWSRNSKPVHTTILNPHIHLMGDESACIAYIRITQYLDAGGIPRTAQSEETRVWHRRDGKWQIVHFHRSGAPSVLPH
Chain of Serine/threonine-protein kinase 24 (Homo sapiens) (Q9Y6E0 whole entry, looked up, the tested form may be a part): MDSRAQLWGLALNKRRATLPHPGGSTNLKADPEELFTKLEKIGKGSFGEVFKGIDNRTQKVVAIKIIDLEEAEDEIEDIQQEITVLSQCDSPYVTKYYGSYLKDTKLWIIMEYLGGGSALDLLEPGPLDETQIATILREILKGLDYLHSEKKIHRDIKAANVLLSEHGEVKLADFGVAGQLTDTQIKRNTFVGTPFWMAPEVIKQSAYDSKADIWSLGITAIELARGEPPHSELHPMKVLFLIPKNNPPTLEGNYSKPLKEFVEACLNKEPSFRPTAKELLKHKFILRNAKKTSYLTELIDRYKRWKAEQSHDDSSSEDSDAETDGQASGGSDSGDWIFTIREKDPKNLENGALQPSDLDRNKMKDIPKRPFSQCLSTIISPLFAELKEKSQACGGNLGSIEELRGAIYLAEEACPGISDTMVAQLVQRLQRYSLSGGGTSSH
Chain of Dual specificity mitogen-activated protein kinase kinase 3 (Homo sapiens) (P46734 whole entry, the tested form may be a part): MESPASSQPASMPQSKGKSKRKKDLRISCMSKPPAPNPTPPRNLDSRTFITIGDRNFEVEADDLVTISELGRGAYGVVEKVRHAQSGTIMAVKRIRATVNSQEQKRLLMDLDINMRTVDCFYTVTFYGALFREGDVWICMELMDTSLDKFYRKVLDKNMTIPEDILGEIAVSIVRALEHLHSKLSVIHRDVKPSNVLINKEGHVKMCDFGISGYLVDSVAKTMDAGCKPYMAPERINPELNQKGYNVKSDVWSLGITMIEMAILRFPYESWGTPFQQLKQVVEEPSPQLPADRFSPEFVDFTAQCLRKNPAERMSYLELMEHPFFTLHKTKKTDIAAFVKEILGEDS
Chain of Ephrin type-A receptor 3 (Homo sapiens) (P29320 whole entry, the tested form may be a part): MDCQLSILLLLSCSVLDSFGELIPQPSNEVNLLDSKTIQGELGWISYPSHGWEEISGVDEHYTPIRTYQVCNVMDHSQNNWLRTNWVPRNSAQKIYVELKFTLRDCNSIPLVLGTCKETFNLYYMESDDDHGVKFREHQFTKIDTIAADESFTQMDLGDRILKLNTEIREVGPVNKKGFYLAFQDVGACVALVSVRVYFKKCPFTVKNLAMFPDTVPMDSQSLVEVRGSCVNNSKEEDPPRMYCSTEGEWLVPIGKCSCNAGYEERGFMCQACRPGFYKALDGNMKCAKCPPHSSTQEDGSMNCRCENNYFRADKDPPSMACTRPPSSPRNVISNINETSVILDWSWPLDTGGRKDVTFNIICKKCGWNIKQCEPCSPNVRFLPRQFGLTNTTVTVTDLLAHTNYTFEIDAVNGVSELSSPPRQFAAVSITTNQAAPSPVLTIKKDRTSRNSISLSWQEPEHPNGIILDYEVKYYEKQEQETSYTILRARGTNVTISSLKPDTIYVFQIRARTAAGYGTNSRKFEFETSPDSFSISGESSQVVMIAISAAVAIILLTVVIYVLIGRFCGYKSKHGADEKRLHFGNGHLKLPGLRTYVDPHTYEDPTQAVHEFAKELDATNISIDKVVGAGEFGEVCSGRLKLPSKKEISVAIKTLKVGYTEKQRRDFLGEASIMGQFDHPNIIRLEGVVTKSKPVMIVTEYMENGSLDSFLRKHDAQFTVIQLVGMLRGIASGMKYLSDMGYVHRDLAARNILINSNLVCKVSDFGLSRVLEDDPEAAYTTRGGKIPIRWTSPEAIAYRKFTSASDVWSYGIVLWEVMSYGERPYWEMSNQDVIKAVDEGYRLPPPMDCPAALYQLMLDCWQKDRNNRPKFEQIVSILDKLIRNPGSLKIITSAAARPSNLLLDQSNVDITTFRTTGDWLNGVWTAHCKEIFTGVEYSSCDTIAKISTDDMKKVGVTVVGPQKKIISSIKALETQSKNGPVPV
Chain of Serine/threonine-protein kinase TAO2 (Homo sapiens) (Q9UL54 whole entry, the tested form may be a part): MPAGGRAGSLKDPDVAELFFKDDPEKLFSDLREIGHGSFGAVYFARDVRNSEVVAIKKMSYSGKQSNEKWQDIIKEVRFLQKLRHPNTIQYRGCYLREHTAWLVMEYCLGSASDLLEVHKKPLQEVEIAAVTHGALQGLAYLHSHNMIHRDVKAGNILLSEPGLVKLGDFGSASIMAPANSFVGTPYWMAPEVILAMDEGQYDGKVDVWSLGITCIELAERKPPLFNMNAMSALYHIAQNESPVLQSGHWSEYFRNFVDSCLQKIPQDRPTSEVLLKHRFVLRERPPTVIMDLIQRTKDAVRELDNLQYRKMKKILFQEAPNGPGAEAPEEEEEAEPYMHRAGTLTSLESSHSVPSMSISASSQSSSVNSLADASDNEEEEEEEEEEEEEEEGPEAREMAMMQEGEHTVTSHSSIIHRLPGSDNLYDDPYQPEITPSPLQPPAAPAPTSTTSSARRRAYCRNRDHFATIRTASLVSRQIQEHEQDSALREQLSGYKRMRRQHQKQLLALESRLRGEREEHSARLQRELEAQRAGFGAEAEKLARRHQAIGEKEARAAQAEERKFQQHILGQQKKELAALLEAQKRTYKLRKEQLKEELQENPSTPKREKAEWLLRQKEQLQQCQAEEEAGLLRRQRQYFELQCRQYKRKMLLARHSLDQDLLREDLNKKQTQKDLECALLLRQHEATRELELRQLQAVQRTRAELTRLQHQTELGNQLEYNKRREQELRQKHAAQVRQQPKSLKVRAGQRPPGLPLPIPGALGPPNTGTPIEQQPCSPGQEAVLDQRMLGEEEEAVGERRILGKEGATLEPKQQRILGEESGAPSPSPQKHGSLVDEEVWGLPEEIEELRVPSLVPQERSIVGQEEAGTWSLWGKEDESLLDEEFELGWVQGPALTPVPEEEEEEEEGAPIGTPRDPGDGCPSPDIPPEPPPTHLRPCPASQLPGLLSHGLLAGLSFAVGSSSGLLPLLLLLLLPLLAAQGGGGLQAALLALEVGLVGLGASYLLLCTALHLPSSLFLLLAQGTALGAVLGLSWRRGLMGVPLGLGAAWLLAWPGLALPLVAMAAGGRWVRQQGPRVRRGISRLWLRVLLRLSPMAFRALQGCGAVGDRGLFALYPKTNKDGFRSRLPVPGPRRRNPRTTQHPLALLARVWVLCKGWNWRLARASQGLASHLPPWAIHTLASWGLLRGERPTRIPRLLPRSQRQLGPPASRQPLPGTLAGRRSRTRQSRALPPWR

Compound | Activity [1] [%] | Activity [2] [%] | Activity [3] [%] | Activity [4] [%] | Activity [5] [%] | Activity [6] [%] | Activity [7] [%] | Activity [8] [%] | Activity [9] [%] | Activity [10] [%] | Activity [11] [%] | Activity [12] [%] | Activity [13] [%] | Activity [14] [%] | Activity [15] [%] | Activity [16] [%] | Activity [17] [%] | Activity [18] [%] | Activity [19] [%] | Activity [20] [%] | also measured
C=CC(=O)Nc1ccc(C(=O)Nc2ccc(Nc3ncc4c(n3)N(C)c3ccc(C)cc3C(=O)N4C)cc2)cc1 | 99 | 95 | 100 | 100 | 100 | 100 | 96 | 100 | 96 | 86 | 94 | 73 | 100 | 97 | 92 | 66 | 100 | 100 | 99 | 58 | Activity [21]: 100%; Activity [22]: 83%; Activity [23]: 83%; Activity [24]: 100%; Activity [25]: 94%
CCC(=O)Nc1ccc(C(=O)Nc2ccc(Nc3ncc4c(n3)N(C)c3ccc(C)cc3C(=O)N4C)cc2)cc1 | 100 | 100 | 88 | 88 | 87 | 100 | 90 | 99 | 77 | 97 | 100 | 76 | 97 | 94 | 65 | 84 | 100 | 96 | 100 | 89 | Activity [21]: 82%; Activity [22]: 94%; Activity [23]: 100%; Activity [24]: 84%; Activity [25]: 82%
